Calls of active or inactive are those of the source. No cut-off for these calls is given here.
Tests used:
Neutrophil elastase = target: T1, Neutrophil elastase (Homo sapiens, UniProt P08246); assay: Inhibition of human leukocyte elastase using MeOSuc-Ala-Ala-Pro-Val-para-nitroanilide chromogenic substrate after 10 mins spectrophotometrically
T1 sequence (P08246 whole entry): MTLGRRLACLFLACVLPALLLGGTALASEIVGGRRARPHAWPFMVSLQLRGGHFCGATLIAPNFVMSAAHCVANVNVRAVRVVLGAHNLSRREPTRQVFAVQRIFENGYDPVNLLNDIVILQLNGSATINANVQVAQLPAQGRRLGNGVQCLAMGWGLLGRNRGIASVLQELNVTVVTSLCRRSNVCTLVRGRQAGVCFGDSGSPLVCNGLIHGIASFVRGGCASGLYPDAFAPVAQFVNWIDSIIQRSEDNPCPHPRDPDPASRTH
Procedure, shortened: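 Human leukocyte elastase enzyme inhibition assay; IC50 (μM) determined and reported as mean ± spread.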

L929 [1] = assay: Cytotoxicity against mouse L929 cells after 5 days by MTT assay; type: cell-based; conditions: L929, 120 h
Procedure, shortened: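 MTT viability assay run on mouse fibroblast cells; result expressed as IC50 (μM).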

Mycolicibacterium phlei [2] = assay: Antibacterial activity against Mycobacterium phlei assessed as zone of inhibition at 20 ug/disk after 24 hrs by agar diffusion assay; type: functional; conditions: read-out: DIZ
Procedure, shortened: (§1)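 Paper discs loaded at 20 μg/disk were placed on agar seeded with each bacterium (Mycobacterium phlei, Staphylococcus aureus or Escherichia coli). Read-out was the diameter of the inhibition zone, recorded in mm.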

Staphylococcus aureus [3] = assay: Antibacterial activity against Staphylococcus aureus assessed as zone of inhibition at 20 ug/disk after 24 hrs by agar diffusion assay; type: functional; conditions: read-out: DIZ; procedure, shortened: as §1
Escherichia coli [4] = assay: Antibacterial activity against Escherichia coli assessed as zone of inhibition at 20 ug/disk after 24 hrs by agar diffusion assay; type: functional; conditions: read-out: DIZ; procedure, shortened: as §1
[5] = Inhibition of bovine Chymotrypsin; parameters: species or system Bos taurus
[6] = Inhibition of bovine trypsin; parameters: species or system Bos taurus
Prothrombin = Prothrombin (Homo sapiens, UniProt P00734); assay: Inhibition of human thrombin
Papain = target: T2, Papain (Carica papaya, UniProt P00784); assay: Inhibition of Carica papaya papain
T2 sequence (P00784 whole entry): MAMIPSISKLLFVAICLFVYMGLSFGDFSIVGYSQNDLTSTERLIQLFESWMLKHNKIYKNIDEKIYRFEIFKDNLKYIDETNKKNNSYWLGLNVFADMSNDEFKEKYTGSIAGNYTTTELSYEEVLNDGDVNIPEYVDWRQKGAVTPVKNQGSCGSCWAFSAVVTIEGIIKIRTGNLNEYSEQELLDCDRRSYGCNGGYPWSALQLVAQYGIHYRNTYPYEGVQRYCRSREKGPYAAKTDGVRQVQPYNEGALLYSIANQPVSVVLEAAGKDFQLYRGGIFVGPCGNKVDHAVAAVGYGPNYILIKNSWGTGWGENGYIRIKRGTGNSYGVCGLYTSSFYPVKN

[7] = Inhibition of porcine cholesterol esterase; parameters: species or system Sus scrofa
Acetylcholinesterase = Acetylcholinesterase (Electrophorus electricus, UniProt O42275); assay: Inhibition of electric eel AChE
L929 [8] = assay: Cytotoxicity against mouse L929 cells at 60 uL after 5 days by MTT assay; type: cell-based; conditions: l929, 120 h
Mycolicibacterium phlei [9] = assay: Antibacterial activity against Mycobacterium phlei at 20 uL after 24 hrs by agar diffusion assay; type: functional, organism-based
Staphylococcus aureus [10] = assay: Antibacterial activity against Staphylococcus aureus at 20 uL after 24 hrs by agar diffusion assay; type: functional, organism-based
Escherichia coli [11] = assay: Antibacterial activity against Escherichia coli at 20 ug/disk after 24 hrs by agar diffusion assay

Acetylcholinesterase, sequence (O42275 whole entry): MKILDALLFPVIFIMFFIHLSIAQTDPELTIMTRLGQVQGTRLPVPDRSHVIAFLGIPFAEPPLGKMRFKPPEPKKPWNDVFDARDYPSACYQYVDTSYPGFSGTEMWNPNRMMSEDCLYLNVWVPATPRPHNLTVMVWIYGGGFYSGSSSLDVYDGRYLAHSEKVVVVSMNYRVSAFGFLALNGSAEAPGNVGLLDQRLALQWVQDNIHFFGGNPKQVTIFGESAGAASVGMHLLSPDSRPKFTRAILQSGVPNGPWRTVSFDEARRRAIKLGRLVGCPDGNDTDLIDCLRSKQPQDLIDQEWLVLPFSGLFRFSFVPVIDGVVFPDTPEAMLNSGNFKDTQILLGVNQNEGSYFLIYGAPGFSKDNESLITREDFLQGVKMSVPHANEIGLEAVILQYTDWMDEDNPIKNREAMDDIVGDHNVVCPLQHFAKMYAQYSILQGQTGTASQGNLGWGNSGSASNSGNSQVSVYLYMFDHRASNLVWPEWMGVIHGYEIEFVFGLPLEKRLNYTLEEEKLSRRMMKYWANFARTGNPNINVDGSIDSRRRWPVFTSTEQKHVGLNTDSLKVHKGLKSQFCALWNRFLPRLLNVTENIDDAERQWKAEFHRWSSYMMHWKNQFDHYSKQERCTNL

Cc1cc(O)cc2c1C1=C(C(=O)C2=O)C(C)(C)[C@H](C)O1
IC50 (Neutrophil elastase): > 20 µM | IC50 (L929 [1]): 7.5 µM | zone of inhibition at 20 µg/disc (Mycolicibacterium phlei [2]): 18 mm | zone of inhibition at 20 µg/disc (Staphylococcus aureus [3]): 14 mm | zone of inhibition at 20 µg/disc (Escherichia coli [4]): 12 mm | IC50 [5]: > 50 µM | IC50 [6]: > 50 µM | IC50 (Prothrombin): > 50 µM | IC50 (Papain): > 50 µM | IC50 [7]: > 50 µM | IC50 (Acetylcholinesterase): > 50 µM

C[C@@H]1OC2=C(C(=O)C(=N)c3c(O)c(O)cc(C=O)c32)C1(C)C
IC50 (Neutrophil elastase): 3.01 µM | Activity (L929 [8]): Non-toxic | Activity (Mycolicibacterium phlei [9]): inactive | Activity (Staphylococcus aureus [10]): inactive | IC50 [5]: > 50 µM | IC50 [6]: > 50 µM | IC50 (Prothrombin): > 50 µM | IC50 (Papain): > 50 µM | IC50 [7]: > 50 µM | IC50 (Acetylcholinesterase): > 50 µM | Activity (Escherichia coli [11]): inactive

Cc1cc(O)c2c3c(c(O)c4c(c13)O[C@@H](C)C4(C)C)NC2=O
IC50 (Neutrophil elastase): 9.28 µM | Activity (L929 [8]): Non-toxic | Activity (Mycolicibacterium phlei [9]): inactive | Activity (Staphylococcus aureus [10]): inactive | IC50 [5]: > 50 µM | IC50 [6]: > 50 µM | IC50 (Prothrombin): > 50 µM | IC50 (Papain): > 50 µM | IC50 [7]: > 50 µM | IC50 (Acetylcholinesterase): > 50 µM | Activity (Escherichia coli [11]): inactive

Reference: ChEMBL document CHEMBL1833924, “HLE-inhibitory alkaloids with a polyketide skeleton from the marine-derived fungus Coniothyrium cereale” (J Nat Prod, 2011)
